The record followed here is ChEMBL document CHEMBL1147646, “Novel benzofuran derivatives for PET imaging of beta-amyloid plaques in Alzheimer's disease brains” (J Med Chem, 2006).

For data set [1], the target named is T1, Amyloid-beta precursor protein (Homo sapiens, UniProt P05067). In words: Displacement of [125I]IMPY from beta amyloid in human corpse AD brain.
Data set [2] is filed under the species Mus musculus. In words: %Compound removed from ddY mouse brain after 30 mins. The note with it: in vivo, 0.5 h. It is filed as ADME, organism-based.
Data set [3] is described as follows: Partition coefficient, log P at pH 7.4. It is filed as physicochemical. The note with it: octanol/water.
For data set [4], the system named is Mus musculus. In words: Ratio for drug uptake in iv dosed ddY mouse brain after 2 mins to after 30 mins. It is filed as ADME, organism-based. To be noted: in vivo.
For data set [5], the target named is T1, Amyloid-beta precursor protein. In words: Ability for neuropathological staining of amyloid plaque in human corpse AD brain temporal cortex. Type of data set: functional, tissue-based. The method, boiled down: (§1)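 Postmortem temporal cortex from two AD cases, 5 µm paraffin serial sections deparaffinized in xylene/ethanol, washed in water then PBS, immersed in compound solution at various concentrations (50% ethanol in PBS above 0.5 mM), PBS wash 15 min, mounted; viewed by fluorescence microscopy (G-filter); serial sections immunostained for Aβ and tau with DAB.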

Data set [6] shares this target. In words: Labelling of accumulated amyloid plaque in Tg2576 transgenic mouse brain cerebral cortex expressing human APP after 30 mins. It is filed as functional, tissue-based. The note with it: tested as the 11C-labelled form.
Data set [7] deals with Microtubule-associated protein tau (Homo sapiens) (UniProt P10636). In words: Ability for neuropathological staining of neurofibrillary tangles in human corpse AD brain temporal cortex.
Sequence of Microtubule-associated protein tau (Homo sapiens) (P10636 whole entry, looked up): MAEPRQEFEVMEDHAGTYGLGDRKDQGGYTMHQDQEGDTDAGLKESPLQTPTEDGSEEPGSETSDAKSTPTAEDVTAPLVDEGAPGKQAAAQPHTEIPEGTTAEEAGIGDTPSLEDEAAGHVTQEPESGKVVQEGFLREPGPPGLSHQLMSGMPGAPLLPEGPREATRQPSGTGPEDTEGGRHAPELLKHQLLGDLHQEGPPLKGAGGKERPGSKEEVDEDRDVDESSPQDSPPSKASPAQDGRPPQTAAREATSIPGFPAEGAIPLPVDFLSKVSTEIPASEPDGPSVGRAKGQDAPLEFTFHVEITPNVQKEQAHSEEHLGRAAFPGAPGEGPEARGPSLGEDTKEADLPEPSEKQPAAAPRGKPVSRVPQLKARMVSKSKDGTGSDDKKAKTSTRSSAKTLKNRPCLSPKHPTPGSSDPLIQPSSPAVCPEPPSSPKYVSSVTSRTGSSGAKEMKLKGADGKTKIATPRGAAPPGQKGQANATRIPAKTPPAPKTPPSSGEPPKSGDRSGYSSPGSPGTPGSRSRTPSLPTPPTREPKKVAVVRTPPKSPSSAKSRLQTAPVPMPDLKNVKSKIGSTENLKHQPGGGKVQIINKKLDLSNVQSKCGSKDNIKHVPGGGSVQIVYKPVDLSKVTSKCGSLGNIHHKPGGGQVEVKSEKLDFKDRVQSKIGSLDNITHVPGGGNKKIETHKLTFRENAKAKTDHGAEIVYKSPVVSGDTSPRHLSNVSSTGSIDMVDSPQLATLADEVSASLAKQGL
Data set [8] addresses T1, Amyloid-beta precursor protein. In words: Labelling of accumulated amyloid plaque in Tg2576 transgenic mouse brain hippocampus expressing human APP after 30 mins. It is filed as functional, tissue-based. The note with it: tested as the 11C-labelled form.
The target is the same in data set [9]. In words: Ability for neuropathological staining of cerebrovascular amyloid plaque in human corpse AD brain. It is filed as functional. The method in brief:
as §1

The source made the active and inactive calls. The rule behind the calls is not given here.

T1 sequence (P05067 whole entry): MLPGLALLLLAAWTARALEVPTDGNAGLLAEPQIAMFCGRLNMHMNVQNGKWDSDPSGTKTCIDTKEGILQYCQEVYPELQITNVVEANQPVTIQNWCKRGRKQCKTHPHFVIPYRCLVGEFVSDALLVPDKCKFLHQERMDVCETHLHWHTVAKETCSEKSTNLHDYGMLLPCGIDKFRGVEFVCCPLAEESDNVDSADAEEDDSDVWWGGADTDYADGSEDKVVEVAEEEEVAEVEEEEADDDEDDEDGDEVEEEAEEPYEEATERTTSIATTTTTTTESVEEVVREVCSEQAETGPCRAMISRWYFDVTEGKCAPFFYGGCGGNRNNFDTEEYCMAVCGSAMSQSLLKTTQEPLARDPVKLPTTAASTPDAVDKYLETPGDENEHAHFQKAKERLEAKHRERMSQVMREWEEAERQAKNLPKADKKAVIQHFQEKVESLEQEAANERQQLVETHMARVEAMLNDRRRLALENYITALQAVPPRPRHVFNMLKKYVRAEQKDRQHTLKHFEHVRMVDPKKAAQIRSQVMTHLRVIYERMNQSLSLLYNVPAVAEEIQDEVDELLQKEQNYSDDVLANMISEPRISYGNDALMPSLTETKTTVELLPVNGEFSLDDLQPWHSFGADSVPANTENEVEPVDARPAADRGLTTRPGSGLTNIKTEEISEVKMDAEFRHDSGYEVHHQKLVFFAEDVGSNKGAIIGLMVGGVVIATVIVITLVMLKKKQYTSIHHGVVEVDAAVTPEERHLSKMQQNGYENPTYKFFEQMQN

What is called Ki is a measure of affinity in units of concentration, obtained from inhibition or displacement. Higher therefore signals weaker binding. On to `CN(C)c1ccc(-c2cc3cc(O)ccc3o2)cc1`, for which, in data set [1], the Ki came out at 2.8 nM.
Broadly, the logD is the decadic logarithm of the distribution of all forms, ionised or not, between an organic phase and buffer at a given pH. The low end stands for a more hydrophilic compound, the high end for a more lipophilic compound. As to `[11CH3]Nc1ccc(-c2cc3cc(O)ccc3o2)cc1`, the washout in the data set filed under Mus musculus [2] is given as 90%. Besides, the pH-dependent lipophilicity (logD) in data set [3] was determined as 2.36. Also, the Ratio with Mus musculus [4] was found to be 0.07.
`COc1ccc2oc(-c3ccc(N)cc3)cc2c1`: the Ki in data set [1] stood at 2.3 nM.
Still for that read-out and setting: the result for `COc1ccc2oc(-c3ccc(N(C)C)cc3)cc2c1` reads 12 nM.
`CNc1ccc(-c2cc3cc(O)ccc3o2)cc1`: the result in [5], in data set [6], in data set [7], in data set [8] and in data set [9] was Active. In data set [1], the inhibition constant (Ki) was determined as 0.7 nM.
In the case of `Nc1ccc(-c2cc3cc(O)ccc3o2)cc1`, the inhibition constant (Ki) in data set [1] came to 11.5 nM.
The same measure, in the same setting: to `CNc1ccc(-c2cc3cc(OC)ccc3o2)cc1` belongs 1.3 nM.
